Test results from publication PMC12849484 (Microbial Cell Factories, 2025).

How the values were obtained:
[1] = tested on: Synechocystis sp. PCC 6803; experiment: Growth curves; type: cell-based; settings: OD730 over 72 h, triplicates
Method in brief: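 Synechocystis subcultures in BG11 (10 mL, starting OD730 0.2) were pre-incubated 23 h, then given test conjugate from a 1 mM water stock to final 2, 4, 6, 8 or 10 µM. Controls were untreated cells and 10 µM non-specific CPP-PNA. Hour 0 was 1 h after addition. OD730 was followed over time; triplicates, mean ± SD.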

[2] = tested on: D-lactate-pyruvate pathway in Synechocystis sp. PCC 6803 cells; experiment: LC-MS quantification of intracellular pyruvate and surrounding metabolites; type: cell-based; settings: 10 µM, normalized to WT
Method in brief: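 Cells were exposed to test conjugate at final 10 µM, with untreated wild-type and Δddh strain as comparators, and sampled at 24 and 48 h. For each sample, 8 mL culture was membrane-filtered (0.2 µm) and extracted; the aqueous phase was dried and analysed by LC-MS against 1–100 µg/mL standards. Values were normalized to untreated wild-type; ≥3 replicates; ANOVA.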

Sequence	growth inhibition at 10 µM [1]	D-lactate level at 24 h ([2]; 24 h, N = 3)	change in acetyl-CoA concentration ([2]; 24 h, N = 3)	change in malate concentration ([2]; 24 h, N = 3)	change in phosphoenolpyruvate (PEP) concentration ([2]; 24 h, N = 3)	increase in pyruvate compared to untreated wild-type ([2]; 24 h, N = 3) [fold]	increase in D-lactate accumulation compared to wild-type ([2]; 48 h post-treatment, at least three replicates) [fold]
CTCATAGATC [CPP-ncPNA]	no growth inhibition						
TTCATGACGA [CPP-Syn6803ddh]		consistently low	minimal or no changes	minimal or no changes	minimal or no changes	2.5	3
